Test results published in ChEMBL document CHEMBL3259666, “Discovery of a neuroprotective chemical, (S)-N-(3-(3,6-dibromo-9H-carbazol-9-yl)-2-fluoropropyl)-6-methoxypyridin-2-amine [(-)-P7C3-S243], with improved druglike properties” (J Med Chem, 2014).
Active and inactive are the calls of the source. The calls are words filed in the database; no cut-off is given here.

Key:
Mus musculus [1] = test: Neuroprotective activity in wild type C57BL/J6 mouse assessed as survival of newborn hippocampal neurons at 10 uM, icv administered for 7 days by BrdU staining-based immunohistochemical analysis relative to vehicle-treated control; assay type: functional, organism-based
Outline: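 Adult (12 week old) C57BL/J6 mice, environmentally deprived; compound infused via osmotic minipump into left lateral ventricle at 0.5 μL/h for 7 days. BrdU IP 50 mg kg–1 day–1 for 6 days during infusion; perfusion 24 h after last BrdU. BrdU+ cells in SGZ/dentate gyrus of contralateral hemisphere counted in every fifth 40 μm section, normalized to dentate gyrus volume; mean ± SEM.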

Hepatocyte = test: Half life in mouse hepatocytes; assay type: ADME, cell-based
Mus musculus [2] = test: Neuroprotective activity in substantia nigra of C57Bl/6 mouse neurogenesis model assessed as protection from MPTP-induced cell death in mature neurons at 10 mg/kg/day, ip bid administered for 21 days by immunohistochemical analysis relative to vehicle-treated control; assay type: functional; settings: route intraperitoneal
Outline: (§1)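 MPTP model in adult male C57Bl/6 mice, individually housed 1 week. MPTP free base 30 mg/kg/day IP for 5 days. From day 6 (24 h after the last MPTP dose), compound or vehicle given IP twice daily for 21 days. Mice were then perfused with 4% paraformaldehyde. SNc sectioned at 30 μm intervals and every fourth section stained for TH (DAB, hematoxylin counterstain). TH+ cells counted blinded; mean ± SEM, compared with vehicle + MPTP.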

Mus musculus [3] = test: Toxicity in C57Bl/6 mouse assessed as effect on appearance up to 10 mg/kg/day, ip bid administered for 21 days; assay type: organism-based; design: route intraperitoneal; settings: in vivo, 504 h
Plasma [4] = test: Bioavailability in mouse plasma at 10 mg/kg, ip by HPLC/MS/MS analysis; assay type: ADME, organism-based; settings: in vivo
Outline: (§2)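 Mouse PK. Compound formulated in 5% DMSO/10% cremophor EL/85% D5W (pH 7.2) and given IV, IP or by oral gavage. Mice killed at varying times with CO2. Citrated plasma and PBS brain homogenate (3-fold volume) were protein-precipitated with acetonitrile containing 0.15% formic acid and analysed by HPLC/MS/MS against spiked blank standards. Noncompartmental analysis was used, with F = (AUCoral/AUCIV)×(DoseIV/Doseoral)×100%. Values are mean ± SEM.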

Liver microsome [5] = test: Half life in dog liver microsomes; assay type: ADME, Canis lupus familiaris
Mus musculus [6] = test: Toxicity in C57Bl/6 mouse assessed as effect on weight up to 10 mg/kg/day, ip bid administered for 21 days; assay type: organism-based; design: route intraperitoneal; settings: in vivo, 504 h
[7] = Half life in mouse at 10 mg/kg, iv by HPLC/MS/MS analysis; assay type: ADME, organism-based; design: dose 10 mg/kg, route intravenous; settings: in vivo; outline: as §2
Mus musculus [8] = test: Toxicity in C57Bl/6 mouse assessed as effect on behavior up to 10 mg/kg/day, ip bid administered for 21 days; assay type: organism-based; design: route intraperitoneal; settings: in vivo, 504 h
Brain [9] = test: Bioavailability in mouse brain at 20 mg/kg, po by HPLC/MS/MS analysis; assay type: ADME, organism-based; settings: in vivo; outline: as §2
Brain [10] = test: AUC in mouse brain at 20 mg/kg, po by HPLC/MS/MS analysis; assay type: ADME, organism-based; design: dose 20 mg/kg, route oral; settings: in vivo; outline: as §2
Liver = test: Half life in mouse liver microsomes; assay type: ADME
Liver microsome [11] = test: Half life in rat liver microsomes; assay type: ADME
Mus musculus [12] = test: Neuroprotective activity in substantia nigra of C57Bl/6 mouse neurogenesis model assessed as protection from MPTP-induced cell death in mature neurons at 1 mg/kg/day, ip bid administered for 21 days by immunohistochemical analysis relative to vehicle-treated control; assay type: functional, organism-based; outline: as §1
[13] = Half life in mouse at 10 mg/kg, ip by HPLC/MS/MS analysis; assay type: ADME, organism-based; design: dose 10 mg/kg, route intraperitoneal; settings: in vivo; outline: as §2
Plasma [14] = test: Bioavailability in mouse plasma at 20 mg/kg, ip by HPLC/MS/MS analysis; assay type: ADME, organism-based; settings: in vivo; outline: as §2
[15] = Half life in monkey liver microsomes; assay type: ADME, Macaca mulatta; settings: rhesus monkey
Brain [16] = test: Bioavailability in mouse brain at 10 mg/kg, ip by HPLC/MS/MS analysis; assay type: ADME, organism-based; settings: in vivo; outline: as §2
Mus musculus [17] = test: Neuroprotective activity in wild type C57BL/J6 mouse assessed as survival of newborn hippocampal neurons at 0.1 to 10 uM, icv administered for 7 days by BrdU staining-based microscopy relative to vehicle-treated control; assay type: functional, organism-based
Outline: (§3)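 Adult (12-week) wild-type C57BL/J6 mice. Compound infused ICV into the left lateral ventricle by osmotic minipump at 0.5 μL/h for 7 days, with BrdU 50 mg/kg/day IP for 6 days. Perfused 24 h after the last BrdU dose. BrdU antigen unmasked (formamide/SSC at 65 °C, then 2 M HCl); anti-BrdU staining. BrdU+ cells in the contralateral dentate gyrus SGZ counted in every fifth 40 μm section and normalised to dentate gyrus volume.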

Brain [18] = test: Bioavailability in mouse brain at 20 mg/kg, ip by HPLC/MS/MS analysis; assay type: ADME, organism-based; settings: in vivo; outline: as §2
Brain [19] = test: AUC in mouse brain at 10 mg/kg, iv by HPLC/MS/MS analysis; assay type: ADME, organism-based; design: dose 10 mg/kg, route intravenous; settings: in vivo; outline: as §2
Liver microsome [20] = test: Half life in human liver microsomes; assay type: ADME
Brain [21] = test: AUC in mouse brain at 10 mg/kg, ip by HPLC/MS/MS analysis; assay type: ADME, organism-based; design: dose 10 mg/kg, route intraperitoneal; settings: in vivo; outline: as §2
Brain [22] = test: AUC in mouse brain at 20 mg/kg, ip by HPLC/MS/MS analysis; assay type: ADME, organism-based; design: dose 20 mg/kg, route intraperitoneal; settings: in vivo; outline: as §2
Mus musculus [23] = test: Neuroprotective activity in wild type C57BL/J6 mouse assessed as survival of newborn hippocampal neurons at 10 uM, icv administered for 7 days by BrdU staining-based microscopy relative to vehicle-treated control; assay type: functional, organism-based; outline: as §3
[24] = Half life in mouse at 20 mg/kg, po by HPLC/MS/MS analysis; assay type: ADME, organism-based; design: dose 20 mg/kg, route oral; settings: in vivo; outline: as §2
Plasma [25] = test: Bioavailability in mouse plasma at 20 mg/kg, po by HPLC/MS/MS analysis; assay type: ADME, organism-based; settings: in vivo; outline: as §2
Mus musculus [26] = test: Neuroprotective activity in wild type C57BL/J6 mouse assessed as survival of newborn hippocampal neurons at 1 to 10 mg/kg/day, ip bid administered for 7 days by BrdU staining-based immunohistochemical analysis relative to vehicle-treated control; assay type: functional, organism-based
Outline: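 Adult (12-week) wild-type C57BL/J6 mice. Compound given IP twice daily for 7 days, with BrdU 50 mg/kg/day IP. Perfused with 4% paraformaldehyde 24 h after the last BrdU dose. Anti-BrdU immunostaining after formamide/HCl unmasking. BrdU+ cells in the dentate gyrus SGZ counted in every fifth 40 μm section and normalised to dentate gyrus volume; mean ± SEM.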

[27] = Half life in mouse at 20 mg/kg, ip by HPLC/MS/MS analysis; assay type: ADME, organism-based; design: dose 20 mg/kg, route intraperitoneal; settings: in vivo; outline: as §2

Which Activity (Mus musculus [1]) does the source give for `[N-]=[N+]=NCC(F)Cn1c2ccc(Br)cc2c2cc(Br)ccc21` (stereo not given) here?
The Activity was “inactive”.

Which Activity (Mus musculus [1]) does the source give for `COc1cccc(NCC(F)Cn2c3ccc(Br)cc3c3cc(Br)ccc32)n1` (racemic) here?
The Activity was “Active”.

And the t1/2 (Hepatocyte)?
The t1/2 was > 4 h.

What about the Activity (Mus musculus [2]) of the same compound?
The Activity was 85%.

And the Activity (Mus musculus [3])?
Its Activity is “Non-toxic”.

What about the F (Plasma [4]) of the same compound?
Its F is 66%.

What about the t1/2 (Liver microsome [5]) of the same compound?
The t1/2 was 0.75 h.

And the Activity (Mus musculus [6])?
The Activity was “Non-toxic”.

And the half-life [7]?
Its half-life is 7.4 h.

And the Activity (Mus musculus [8])?
The Activity was “Non-toxic”.

And the F (Brain [9])?
The F was 29%.

What about the AUC (Brain [10]) of the same compound?
The AUC was 388 µg·min/g.

And the t1/2 (Liver)?
Its t1/2 is 0.817 h.

What about the t1/2 (Liver microsome [11]) of the same compound?
Its t1/2 is > 4 h.

What about the Activity (Mus musculus [12]) of the same compound?
Its Activity is “Active”.

What about the half-life [13] of the same compound?
The half-life was > 24 h.

And the F (Plasma [14])?
Its F is 90%.

What about the t1/2 [15] of the same compound?
The t1/2 was 1.35 h.

And the F (Brain [16])?
Its F is 28%.

What about the Activity (Mus musculus [17]) of the same compound?
Its Activity is “Active”.

What about the F (Brain [18]) of the same compound?
Its F is 48%.

And the AUC (Brain [19])?
Its AUC is 671 µg·min/g.

And the t1/2 (Liver microsome [20])?
Its t1/2 is 1.95 h.

What about the AUC (Brain [21]) of the same compound?
The AUC was 189 µg·min/g.

What about the AUC (Brain [22]) of the same compound?
The AUC was 319 µg·min/g.

And the Activity (Mus musculus [23])?
The Activity was “Active”.

What about the half-life [24] of the same compound?
Its half-life is 9.6 h.

What about the F (Plasma [25]) of the same compound?
The F was 38%.

And the Activity (Mus musculus [26])?
Its Activity is “Active”.

And the half-life [27]?
Its half-life is 15 h.
